Reference: ChEMBL document CHEMBL1156136, “Hypoxia-activated prodrugs: substituent effects on the properties of nitro seco-1,2,9,9a-tetrahydrocyclopropa[c]benz[e]indol-4-one (nitroCBI) prodrugs of DNA minor groove alkylating agents” (J Med Chem, 2009)

Columns and labels:
HT-29 [1] = assay: Cytotoxicity against human HT-29 cells in hypoxic condition after 4 hrs by sulforhodamine B assay; assay type: functional, cell-based; conditions: HT-29, 4 h
Outline: (§1)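 Log-phase monolayers exposed to drug for 4 h under aerobic (20% O2) or anoxic (<20 ppm O2) conditions, then sulforhodamine B staining 5 days later. IC50 interpolated as concentration lowering cell density to 50% of same-plate controls. HCR = IC50(oxic)/IC50(hypoxic), mean of intraexperiment ratios. A549 P450R line is a stable transfectant with 9-fold higher cytochrome c reduction rate than parent.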

SK-OV-3 [2] = assay: Cytotoxicity against human SKOV3 cells in oxic condition after 4 hrs by sulforhodamine B assay; assay type: functional, cell-based; conditions: SK-OV-3, 4 h; outline: as §1
HT-29 [3] = assay: Cytotoxicity against human HT-29 cells in oxic condition after 4 hrs by sulforhodamine B assay; assay type: functional, cell-based; conditions: HT-29, 4 h; outline: as §1
SK-OV-3 [4] = assay: Cytotoxicity against human SKOV3 cells in hypoxic condition after 4 hrs by sulforhodamine B assay; assay type: functional, cell-based; conditions: SK-OV-3, 4 h; outline: as §1
SK-OV-3 [5] = assay: Hypoxic cytotoxicity ratio, IC50 for human SKOV3 cells in oxic condition to IC50 for human SKOV3 cells in hypoxic condition; assay type: functional; outline: as §1
HT-29 [6] = assay: Hypoxic cytotoxicity ratio, IC50 for human HT-29 cells in oxic condition to IC50 for human HT-29 cells in hypoxic condition; assay type: functional; outline: as §1

SMILES	IC50 (HT-29 [1]) [nM]	IC50 (SK-OV-3 [2]) [nM]	IC50 (HT-29 [3]) [nM]	IC50 (SK-OV-3 [4]) [nM]	Ratio IC50 (SK-OV-3 [5])	Ratio IC50 (HT-29 [6])
CN(C)CCOc1ccc2[nH]c(C(=O)N3CC(CCl)c4c3cc([N+](=O)[O-])c3ccccc43)cc2c1 (stereo unspecified)	0.48	1400	470	0.87	–	–
CN(C)CCOc1ccc2[nH]c(C(=O)N3CC(CCl)c4c3cc([N+](=O)[O-])c3c(S(N)(=O)=O)cccc43)cc2c1 (stereo unspecified)	1200	3700	2700	800	4.6	2.3
COc1cc2cc(C(=O)N3CC(CCl)c4c3cc([N+](=O)[O-])c3cc([N+](=O)[O-])ccc43)[nH]c2c(OC)c1OC (stereo unspecified)	1300	16000	14000	240	70	12
CN(C)CCOc1ccc2[nH]c(C(=O)N3CC(CCl)c4c3cc([N+](=O)[O-])c3cc(C#N)ccc43)cc2c1 (stereo unspecified)	0.43	810	700	0.19	–	–
COc1cc2cc(C(=O)N3CC(CCl)c4c3cc(N)c3cc(C#N)ccc43)[nH]c2c(OC)c1OC (stereo unspecified)	11	10000	15000	9	1.3	1.9
CN(C)CCOc1ccc2[nH]c(C(=O)N3CC(CCl)c4c3cc(N)c3cc(C(N)=O)ccc43)cc2c1 (stereo unspecified)	48	13000	61000	13	1	1.4
COc1cc2cc(C(=O)N3CC(CCl)c4c3cc(N)c3cc(C(N)=O)ccc43)[nH]c2c(OC)c1OC (stereo unspecified)	28	34000	59000	27	1.2	2.3
CC(=O)c1ccc2c3c(cc([N+](=O)[O-])c2c1)N(C(=O)c1cc2cc(OCCN(C)C)ccc2[nH]1)CC3CCl (stereo unspecified)	–	640	170	–	4	1.5
CN(C)CCOc1ccc2[nH]c(C(=O)N3CC(CCl)c4c3cc([N+](=O)[O-])c3cc(C(N)=O)ccc43)cc2c1 (stereo unspecified)	–	3900	4100	–	–	–
COc1cc2cc(C(=O)N3CC(CCl)c4c3cc([N+](=O)[O-])c3c([N+](=O)[O-])cccc43)[nH]c2c(OC)c1OC (stereo unspecified)	> 20	> 20000	> 20000	> 20	–	–
COC(=O)c1ccc2c([N+](=O)[O-])cc3c(c2c1)C(CCl)CN3C(=O)c1cc2cc(OCCN(C)C)ccc2[nH]1 (stereo unspecified)	–	520	550	–	2.4	1.6
CN(C)CCOc1ccc2[nH]c(C(=O)N3CC(CCl)c4c3cc([N+](=O)[O-])c3cccc([N+](=O)[O-])c43)cc2c1 (stereo unspecified)	–	1200	1400	–	1.5	1.3
CC(=O)c1ccc2c([N+](=O)[O-])cc3c(c2c1)C(CCl)CN3C(=O)c1cc2cc(OCCN(C)C)ccc2[nH]1 (stereo unspecified)	–	200	150	–	1.3	1.1
COC(=O)c1ccc2c3c(cc([N+](=O)[O-])c2c1)N(C(=O)c1cc2cc(OCCN(C)C)ccc2[nH]1)CC3CCl (stereo unspecified)	–	440	320	–	1.9	1.2
CN(C)CCOc1ccc2[nH]c(C(=O)N3CC(CCl)c4c3cc([N+](=O)[O-])c3ccc(S(C)(=O)=O)cc43)cc2c1 (stereo unspecified)	–	1900	980	–	2.7	1.2
CN(C)CCOc1ccc2[nH]c(C(=O)N3CC(CCl)c4c3cc([N+](=O)[O-])c3ccc(C(N)=O)cc43)cc2c1 (stereo unspecified)	–	3400	2800	–	34	22
CN(C)CCOc1ccc2[nH]c(C(=O)N3CC(CCl)c4c3cc([N+](=O)[O-])c3ccc(S(N)(=O)=O)cc43)cc2c1 (stereo unspecified)	–	4900	9000	–	21	26
